Screening results: PubChem BioAssay, several laboratories
TbMetRS inhib – blocks T. brucei methionyl-tRNA synthetase activity | purified T. brucei MetRS, ATP depletion, Kinase-Glo luminescence | inhibition, % at 11.9 µM | 360,000 compounds, 0.4% hits | AID 624268;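 active means inhibition above a per-plate cutoff of the control wells' mean inhibition plus 3 SD, cut at about 5.5% in these data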;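 further: 0% = DMSO wells median and 100% = median of wells with control inhibitor compound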
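Assay system: T. brucei methionyl-tRNA synthetase, purified | Medium: HEPES buffer with MgCl2, KCl, DTT, spermine, BSA, pyrophosphatase | Compound: 11.9 µM single point | Incubation: 15 min enzyme-compound preincubation, 2 h reaction, 10 min detection, 25 °C | Measured by: Kinase-Glo luciferase luminescence reporting remaining unconsumed ATP | Measure: % inhibition normalized to control-well medians | Replication: Singlicate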
A1 inh – inhibitors of the anti-apoptotic protein A1, read as caspase activation; AID 2462; MEF A1-2A-BIM cells, Caspase-Glo 3/7 luminescence, 3 h; percent of clofoctol response, vehicle zero; caspase activation, % (test concentration not listed); 330,000 compounds, 0.066% hits;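 active means over half of replicate activation scores above 10%, or exactly half above 10 with the replicate mean above 10; inconclusive means replicate mean below 10 yet half the replicates above 10; inactive means over half of replicates below 10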
MC4R antagonist – human MC4R antagonism in cAMP assay; AID 540295; MC4R-expressing cells, MTII-stimulated cAMP, LANCE TR-FRET; inhibition, % at 6.5 µM; 360,000 compounds, 0.48% hits;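 active means inhibition above its plate's cutoff, the mean of tested wells on that plate plus 3 SD, cut at about 29% in these data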;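 further: 0% = Melanotan II alone and 100% = Melanotan II plus saturating MCL0020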
Target sequence (P32245 whole entry, looked up): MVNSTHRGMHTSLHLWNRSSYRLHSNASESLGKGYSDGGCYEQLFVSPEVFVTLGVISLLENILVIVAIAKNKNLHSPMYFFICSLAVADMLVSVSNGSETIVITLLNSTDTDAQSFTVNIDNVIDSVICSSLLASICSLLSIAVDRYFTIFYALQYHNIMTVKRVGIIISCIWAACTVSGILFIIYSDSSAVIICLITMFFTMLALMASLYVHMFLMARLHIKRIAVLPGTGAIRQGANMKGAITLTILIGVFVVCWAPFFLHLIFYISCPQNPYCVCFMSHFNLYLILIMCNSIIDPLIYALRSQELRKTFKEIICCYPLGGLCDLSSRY
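Test system: U2OS cells stably expressing human melanocortin 4 receptor (MC4R); also added: Melanotan II challenge; compound: 6.5 µM single dose; timing: 30-min compound preincubation, 1-h Melanotan II challenge, 1-h detection, room temperature; signal: Eu-cAMP/anti-cAMP TR-FRET, emission 671 nm; repeats: one well per compound, no replicates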
MC4R barr agon – activates human MC4R beta-arrestin recruitment; 360,000 compounds, 0.98% hits; U2OS MC4R beta-arrestin complementation, luminescence; percent of melanotan II response, DMSO zero; P32245; activation, % at 8.9 µM; AID 540308;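 active means activation above a per-plate cutoff, the mean activation of sample wells on that plate plus 3 SD, cut at about 8% in these data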
NALP1 yeast inh – blocks the NALP1 inflammasome reconstituted in yeast | inhibition, % at 10 µM | 280,000 compounds, 0.61% hits | S. cerevisiae NALP1/ASC/caspase-1 growth, X-gal OD620, 72 h; in the data active means inhibition mostly above about 24%, no sharp cut-off; inactive means mostly below about 32%
NALP3 yeast inh – inhibitors of NALP3 inflammasome in yeast; Yeast reconstituted NLRP3/ASC/caspase-1, beta-gal luminescence, 24 h; inhibition, % at 10 µM; 330,000 compounds, 0.39% hits; AID 2825;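 active means inhibition of 50% or more; inactive means inhibition below 50%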;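 further: plate controls were induced DMSO wells for no effect and uninduced yeast grown without galactose for full effect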
cAMP nonselect – nonselective cAMP signaling inhibitor, MC4R antagonist counter-screen; parental U2OS, forskolin cAMP, LANCE TR-FRET; shares compounds with MC4R antagonist; AID 602193; 1,600 compounds, 26% hits; inhibition, % at 6.5 µM;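 active means mean inhibition over triplicates above the low-control well mean plus 3 SD, set per campaign, cut at about 13% in these data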;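 further: signal is single emission at 671 nm which falls as cellular cAMP rises; 0% = forskolin-stimulated wells and 100% = buffer without forskolin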
MC4R cAMP antag – human MC4R cAMP antagonism confirmation; AID 602195; 1,600 compounds, 27% hits; shares compounds with MC4R antagonist; MC4R-expressing cells, MTII-stimulated cAMP, TR-FRET; inhibition, % at 6.5 µM; in the data active means inhibition above about 29%;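 further: 0% = agonist stimulated wells alone and 100% = agonist stimulated wells plus saturating reference antagonist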
The depositor's hits bear a star; ? = inconclusive; . = no result shown; + = active, no number. Shown are actives, neighbours in structure and some others; about 2.5% of the full set was active somewhere.

SMILES	TbMetRS inhib	A1 inh	MC4R antagonist	MC4R barr agon	NALP1 yeast inh	NALP3 yeast inh	cAMP nonselect	MC4R cAMP antag
O=C(CCN1C(=O)/C(=C\c2ccccc2F)SC1=S)Nc1ccc(C(=O)O)c(O)c1	0	-1	11	-3	6	4	.	.
Nc1[nH]nc2ncc3cc4ccccc4nc3c12	1	0	29*	0	-4	9	-8	-10
Cc1[nH]n(-c2ccccc2)c(=O)c1C=NC1CCCCCC1	0	0	34*	0	17	0	7	8
NC(=O)CC(NC(=O)Cc1ccc(Br)cc1)c1ccc(NC2CCCCCC2)c([N+](=O)[O-])c1 (stereo not drawn)	0	0	6	-2	.	25	.	.
Nc1ccc(S(=O)(=O)Nc2nccc(/C=C/c3ccc([N+](=O)[O-])cc3)n2)cc1	0	1	13	2	22	23	.	.
Cc1ccccc1S(=O)(=O)NC(=O)C1(C)CCN1C(=O)C1CCCCC1 (stereo not drawn)	0	.	9	0	.	.	.	.
O=C(Cc1ccc2c(c1)OCCO2)Nc1cccc(S(=O)(=O)N2CCOCC2)c1	0	1	3	-3	.	-3	.	.
C#CCOCCOCCOCCNc1nc(N2CCN(C(=O)CCCCCCCCCCNC(=O)[C@H]([C@@H](C)CC)n3cc(CCCCN=C(N)N)nn3)CC2)nc(N2CCN(C(=O)CCCCCCCCCCNC(=O)[C@@H]([C@H](C)O)n3cc(C)nn3)CC2)n1	-1	0	38*	-1	.	19	19*	55*
O=C(NCc1ccncc1)[C@@H]1CCCN1C(=O)[C@@H]1CCCN1C(=O)c1ccccc1Cl	0	.	.	.	.	.	.	.
C=C1C(=O)C23C(O)C1CCC2C12CCCC(C)(COC(C)=O)C1C(O)C3(O)OC2 (stereo not drawn)	0	.	31*	-2	.	.	8	-13
O=C(NCc1ccccc1)c1ccc(Cn2cc(C(F)(F)F)ccc2=O)cc1	0	1	14	0	-12	2	.	.
CN(C(=O)c1ccc2c(c1)OCO2)C1(C)CCS(=O)(=O)C1 (stereo not drawn)	-1	-1	2	-1	.	21	.	.
O=C(c1cccc(F)c1)N1CCN(C(=O)C(c2ccccc2)c2ccccc2)CC1	0	0	12	-1	11	9	.	.
COc1ccc(CN(C)S(=O)(=O)c2nnc(NC(=O)c3ccc(C)cc3)s2)cc1OC	0	1	30*	-1	36	-1	4	23
CS(=O)(=O)c1ccc(C(=O)OCC(=O)NCc2cccs2)cc1[N+](=O)[O-]	0	1	47*	-2	.	-2	22*	18
COc1ccccc1C(=O)NC(=O)COC(=O)c1ccc(C)o1	0	1	8	-3	.	4	.	.
Nc1ccc2ccccc2c1N=Nc1ccccc1	0	.	6	-4	.	.	.	.
O=C(NCCS(=O)(=O)NCCCc1ccccc1)c1ccccc1	0	0	8	-2	.	10	.	.
Cc1ccc(CN(C)C(=O)COC(=O)CSc2ccc(C(N)=O)cc2[N+](=O)[O-])cc1	0	1	38*	-5	.	17	14*	35*
Cc1cccc(C)c1OCc1cc(C(=O)NCc2cn(C)nc2C)no1	0	0	12	-2	-20	7	.	.
CSCCC(NC(=O)c1ccc([N+](=O)[O-])cc1Cl)C(=O)OCC(=O)NCCCc1ccccc1 (stereo not drawn)	-1	1	37*	7	34	13	16*	37*
NC(=O)c1c(NC(=O)Cn2nc(C(=O)O)c3ccccc3c2=O)sc2c1CCC2	0	0	18	1	-6	3	.	.
CC(C)C[C@H]1CNC(=S)N1C[C@H]1CCCN1C[C@H](Cc1ccc(O)cc1)N1C[C@H](CC(C)C)N(CCc2ccccc2)C1=S	-1	.	.	.	.	.	.	.
Cc1ccc2nc(-c3cccc(Br)c3)c(Cc3cccc(Cl)c3)n2c1	-1	.	.	.	.	.	.	.
COc1ccc(C(=O)Nc2cccc3c2CCCC3)c(OC)c1	0	-1	4	1	.	23	.	.
SMILES	TbMetRS inhib	A1 inh	MC4R antagonist	MC4R barr agon	NALP1 yeast inh	NALP3 yeast inh	cAMP nonselect	MC4R cAMP antag
Cc1cccc(CNc2ncc(-c3cccc([N+](=O)[O-])c3)n2C)c1	1	0	33*	-1	6	18	2	-1
O=S(=O)(c1ccccc1)C1CON(Cc2ccccc2)C1c1ccccc1 (stereo not drawn)	0	1	30*	2	-9	14	2	-9
CN(C)C(=O)c1cccc(-c2cnc3c(NC=O)cc(-c4cccc(F)c4)cn23)c1	0	.	-16	5	.	.	.	.
C=C1C(=O)CC2=C1[C@](Cc1ccc(F)cc1)(C(=O)OC)N(C(=O)c1ccccc1)C2	-1	.	.	.	.	.	.	.
CCN(c1ccccc1)S(=O)(=O)c1cc(C(=O)OC2CCOC2=O)ccc1C (stereo not drawn)	0	-1	40*	-3	.	12	24*	37*
CCCN(CC(=O)Nc1ccccc1C)C(=O)CCN1C(=O)c2cccc([N+](=O)[O-])c2C1=O	0	1	30*	-3	.	8	21*	33*
COc1ccc(CNC(=O)[C@H](Cc2c[nH]c3ccccc23)NC(=O)[C@@H]2Cc3ccccc3CN2)cc1	1	1	31*	-1	20	-1	-2	11
COc1cc([N+](=O)[O-])cc(/C=N/NC(=O)Cn2nccc2C)c1O	1	-2	29*	-2	.	19	-6	-14
CC1(C)CC(=O)C(C(C2=C(O)CC(C)(C)CC2=O)c2cccs2)C(=O)C1 (stereo not drawn)	0	0	30*	1	7	18	12	21
CCN(C(=O)COC(=O)/C=C/c1cnc2ccccc2n1)C1CCS(=O)(=O)C1 (stereo not drawn)	-1	0	29*	1	0	-11	-5	-2
CCCCn1nnnc1C1(C)CCC(=O)N1CCc1ccccc1F (stereo not drawn)	-1	.	.	.	.	.	.	.
CC(c1ccco1)N(C(=O)c1ccccc1NS(=O)(=O)c1ccc(Cl)c([N+](=O)[O-])c1)c1ccccn1 (stereo not drawn)	0	0	39*	-1	39	-7	6	16
CS(=O)(=O)Nc1cccc(NC(=O)c2cccc3c(-c4ccc(F)c(F)c4)coc23)c1	0	.	12	-1	.	.	.	.
COc1ccccc1-c1cc(SC)c(C#N)c(=O)o1	0	0	50*	-2	24	-5	23*	38*
O=C(Nc1cccc(Br)c1)Oc1cccc2cccnc12	-1	.	.	.	.	.	.	.
O=C(N/N=C/c1cccs1)c1ccc2ncccc2c1	0	0	-7	-3	-10	6	.	.
